The values below come from ChEMBL document CHEMBL1157652, “Chemical biology studies on norrisolide” (Bioorg Med Chem, 2010).

Active and inactive are the calls of the source. The calls are words filed in the database; no cut-off is given here.

The subject of data set [1] is NRK. In words: Golgi-disturbing activity in golgi apparatus of rat NRK cells assessed as reversible golgi fragmentation after 60 mins by Hoechst 3342 staining-based immunofluorescence microscopy. The class given is functional, cell-based. In short, it runs like this:
(§1)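 After 1 h compound exposure (30 µM, 37 °C), NRK cells were either fixed directly or washed four times with PBS and kept in fresh complete medium at 37 °C (90 min per methods) before mannosidase II/Hoechst immunofluorescence to judge recovery of Golgi structure.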

The test system of data set [2] is NRK. The data set is described as follows: Golgi-disturbing activity in golgi apparatus of rat NRK cells assessed as golgi vesiculation after 60 mins by Hoechst 3342 staining-based immunofluorescence microscopy. The class given is functional, cell-based. The essentials:
(§2)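 NRK cells grown in alpha MEM with 10% FCS, 2 mM glutamine and 25 mM Hepes pH 7.4 on coated coverslips. Compound at 30 µM working concentration (DMSO vehicle control) for 60 min at 37 °C. Cells then immunostained for mannosidase II with Alexa 594 secondary and Hoechst for nuclei, and scored by fluorescence microscopy at 60×.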

Data set [3] deals with NRK. In words: Golgi-disturbing activity in golgi apparatus of rat NRK cells assessed as partial golgi vesiculation after 60 mins by Hoechst 3342 staining-based immunofluorescence microscopy. The format is functional, cell-based. In short, it runs like this: as §2
For data set [4], the system named is NRK. In words: Golgi-disturbing activity in golgi apparatus of rat NRK cells assessed as golgi fragmentation measured after 60 mins following drug washout by Hoechst 3342 staining-based immunofluorescence microscopy. The class given is functional, cell-based.
Data set [5] has as its system NRK. The data set is described as follows: Golgi-disturbing activity in golgi apparatus of rat NRK cells assessed as fusion of golgi membrane fusion with endoplasmic reticulum at 7 uM after 60 mins by Hoechst 3342 staining-based immunofluorescence microscopy. The class given is functional, cell-based. The essentials: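 Agent applied for 60 min at 37 °C, with a DMSO control. Golgi read by immunofluorescence: rabbit mannosidase II primary, Alexa Fluor 594 secondary, Hoechst DNA stain, 60× fluorescence microscopy.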

In data set [6] the test system is NRK. In words: Golgi-disturbing activity in golgi apparatus of rat NRK cells assessed as reversible golgi vesiculation after 60 mins by Hoechst 3342 staining-based immunofluorescence microscopy. The format is functional, cell-based. In short, it runs like this:
as §1

A short description of data set [7]: Drug localization in golgi apparatus of rat NRK cells after 10 mins by immunofluorescence microscopy. The format is ADME, cell-based. In short, it runs like this: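 Live NRK cells incubated with fluorescent probe for 10 min and imaged for Golgi-like perinuclear staining. For colocalization, cells were mildly fixed (2% formaldehyde, 90 s), immunostained for mannosidase II, then given probe at 25 μM for 30 min before mounting. Coumarin read at excitation 370 nm, emission 460 nm.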

For data set [8], the system named is NRK. The data set is described as follows: Golgi-disturbing activity in golgi apparatus of rat NRK cells assessed as transport of GFP-fused VSV G protein from endoplasmic reticulum to golgi after 60 mins by protein transport assay. The format is functional, cell-based. The essentials: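 NRK cells were transfected with tsO45 VSV-G-GFP using FuGene 6 and held at 40 °C for 20 h to arrest VSV-G in the ER. They were treated with compound (30 µM working) or DMSO for 1 h, then moved to 20 °C for 2 h with cycloheximide. VSV-G entry into the Golgi was judged by fluorescence microscopy against the Golgi marker.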

Data set [9] deals with NRK. The data set is described as follows: Golgi-disturbing activity in golgi apparatus of rat NRK cells assessed as golgi fragmentation after 60 mins by Hoechst 3342 staining-based immunofluorescence microscopy in presence of PKD inhibitor H89. The format is functional, cell-based. In short, it runs like this:
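NRK cells were pretreated with H-89 (20 µM) for 30 min, then incubated with compound for 1 h at 37 °C. Golgi was read by mannosidase II immunofluorescence with Hoechst counterstain.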

Data set [10] relates to NRK. In words: Golgi-disturbing activity in golgi apparatus of rat NRK cells assessed as microtubule depolymerization-associated golgi fragmentation after 60 mins by Hoechst 3342 staining-based immunofluorescence microscopy.
The test system of data set [11] is NRK. In words: Golgi-disturbing activity in golgi apparatus of rat NRK cells assessed as transport of GFP-fused VSV G protein from fragmented golgi to plasma membrane after 60 mins by protein transport assay. The format is functional, cell-based. In short, it runs like this:
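After transfection with tsO45 VSV-G-GFP, NRK cells were held at 40 °C for 20 h, then at 20 °C for 2 h with cycloheximide to hold VSV-G in the Golgi. Cells were then incubated with compound (30 µM working) or DMSO and shifted to 32 °C for 1 h. Arrival at the plasma membrane was imaged by fluorescence microscopy.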

Data set [12] has as its system NRK. The data set is described as follows: Golgi-disturbing activity in golgi apparatus of rat NRK cells assessed as enhancement of nocodazole-induced golgi fragmentation after 60 mins by Hoechst 3342 staining-based immunofluorescence microscopy. The class given is functional, cell-based. The essentials: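 NRK cells were pretreated with nocodazole (30 µM) for 60 min, then given compound for a further 60 min. Golgi was visualized by mannosidase II immunofluorescence with Hoechst nuclear stain.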

Data set [13] deals with NRK. In words: Golgi-disturbing activity in golgi apparatus of rat NRK cells assessed as irreversible golgi fragmentation after 60 mins by Hoechst 3342 staining-based immunofluorescence microscopy. The class given is functional, cell-based. In short, it runs like this: as §1
For data set [14], the system named is NRK. In words: Golgi-disturbing activity in golgi apparatus of rat NRK cells assessed as complete golgi vesiculation without fusion with endoplasmic reticulum at 30 uM after 60 mins by Hoechst 3342 staining-based immunofluorescence microscopy. The format is functional, cell-based. The essentials:
as §2

Data set [15] concerns NRK. The data set is described as follows: Golgi-disturbing activity in golgi apparatus of rat NRK cells assessed as golgi fragmentation after 60 mins by Hoechst 3342 staining-based immunofluorescence microscopy. The class given is functional. The essentials:
as §2

The test system of data set [16] is NRK. The data set is described as follows: Golgi-disturbing activity in golgi apparatus of rat NRK cells assessed as microtubule depolymerization-associated golgi fragmentation at 30 uM after 60 mins by Hoechst 3342 staining-based immunofluorescence microscopy. The format is functional, cell-based. The essentials: as §2

As for `COc1ccc(C(=O)O[C@H]2CC[C@H]3C(C)(C)CCC[C@]23C)c(OC)c1`, the outcome in the data set with NRK [1] and with NRK [2] was Active.
Take `C=C([C@@H]1[C@@H](OC(C)=O)O[C@@H]2OC(=O)C[C@@H]21)C(C)(C)C`: the outcome in the data set with NRK [3], in the data set with NRK [1] and in the data set with NRK [4] was inactive.
With `C[C@H]1CCC/C=C/[C@@H]2C[C@H](O)C[C@H]2[C@H](O)/C=C/C(=O)O1`, the outcome in the data set with NRK [5] was Active.
As for `C=C([C@H]1[C@H]2CC(=O)O[C@H]2O[C@@H]1C(C)=O)C(C)(C)C`, the outcome in the data set with NRK [3], in the data set with NRK [1] and with NRK [4] was inactive.
Regarding `CN(C)c1ccc2c(CC(=O)NCC#Cc3cc(C(=O)O[C@H]4CC[C@H]5C(C)(C)CCC[C@]45C)c(OCC4CC4)cc3OCC3CC3)cc(=O)oc2c1`, the outcome in the data set with NRK [6] and in the data set with NRK [2] was Active. The Drug uptake result in data set [7] is recorded as “Active”.
Turning to `C=C([C@H]1[C@H]2CC(=O)O[C@H]2O[C@@H]1C(C)=O)[C@H]1CC[C@H]2C(C)(C)CCC[C@]12C`, the result in the data set on NRK [3] and in the data set with NRK [1] was Active.
For `C=C([C@@H]1[C@@H](OC(C)=O)O[C@@H]2OC(=O)C[C@@H]21)[C@H]1CC[C@H]2C(C)(C)CCC[C@]12C`, in the data set on NRK [8], the outcome was inactive. The result in the data set with NRK [9], in the data set with NRK [10], in the data set with NRK [11] and in the data set with NRK [12] was Active.
Regarding `C=C1CCC[C@H]2[C@](C)(CC3=C(O)C(=O)C=C(OC)C3=O)[C@@H](C)CC[C@]12C`, the outcome in the data set on NRK [9] was inactive. In addition, the result in the data set on NRK [13], with NRK [14] and in the data set with NRK [15] was Active.
For `COC(=O)Nc1nc2cc(C(=O)c3cccs3)ccc2[nH]1`, the result with NRK [16] was Active.
Regarding `CC(=O)O[C@H]1O[C@@H]2OC(=O)C[C@@H]2[C@H]1OCc1ccccc1`, the result with NRK [3], in the data set on NRK [1] and with NRK [4] was inactive.
In the case of `C=C([C@H]1[C@H]2CC(=O)O[C@H]2O[C@@H]1CO)[C@H]1CC[C@H]2C(C)(C)CCC[C@]12C`, the outcome in the data set with NRK [3] and in the data set with NRK [1] was Active.
Regarding `CC(=O)[C@H]1O[C@@H]2OC(=O)C[C@@H]2[C@H]1OCc1ccccc1`, the result in the data set with NRK [3], in the data set with NRK [1] and with NRK [4] was inactive.
For the molecule `C=C([C@H]1[C@H]2CC(=O)O[C@H]2O[C@@H]1COC(=O)Cc1cc(=O)oc2cc(N(C)C)ccc12)[C@H]1CC[C@H]2C(C)(C)CCC[C@]12C`, the Drug uptake entry in [7] is “Active”. Further, in the data set with NRK [15], the outcome was Active.
`CC1(C)CCC[C@]2(C)[C@@H](OC(=O)c3ccc(OCC4CC4)cc3OCC3CC3)CC[C@@H]12`: the result with NRK [2] and with NRK [4] was Active.
